Source: ChEMBL document CHEMBL4725263, “Discovery of potential dual-target prodrugs of HIV-1 reverse transcriptase and nucleocapsid protein 7” (Bioorg Med Chem Lett, 2020)

Legend:
[1] = Cytotoxicity in mock-infected human MT4 assessed as reduction in cell viability incubated for 5 days by MTT assay; format: cell-based; conditions: mock-infected MT4 cells, time 5 day
Procedure, shortened: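 Mock-infected MT-4 cultures were run alongside the HIV-1 IIIB and RES056 (K103N/Y181C) protection assays and incubated for 5 days. Viability was read by MTT. CC50 is the concentration that cuts viability of the mock-infected cultures by 50%.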

[2] = Cytotoxicity in human TZM assessed as reduction in cell viability incubated for 5 days by MTT assay; format: cell-based; conditions: TZM cells, time 5 day
Procedure, shortened: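 Uninfected TZM-bl cells were exposed to compound in parallel with the HIV-1 NL4-3 antiviral assay. CC50 is the concentration that cuts viability by 50%. Each compound was run in at least triplicate, and values were averaged from at least four independent experiments.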

[3] = (§1) Inhibition of reverse transcriptase/nucleocapsid protein 7 in wild type HIV1 3B infected in human MT4 cells assessed as protection against virus-induced cytopathic effect incubated for 5 days by MTT assay; format: cell-based; conditions: Human immunodeficiency virus 1, 3B, MT4, 120 h
Procedure, shortened: (§2)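 MT-4 cells infected with HIV-1 IIIB (wild type) or RES056 (K103N/Y181C RT double mutant); 5-day incubation; viability by MTT. EC50 is the concentration giving 50% protection against virus-induced cytotoxicity. CC50 is the concentration cutting viability of mock-infected cultures by 50%. SI is CC50/EC50. Fold resistance is EC50 mutant/EC50 wild type.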

[4] = Inhibition of nucleocapsid protein 7/reverse transcriptase K103N/Y181C double mutant in HIV1 RES056 infected in human MT4 cells assessed as protection against virus-induced cytopathic effect incubated for 5 days by MTT assay; format: cell-based; conditions: Human immunodeficiency virus 1, RES056, MT4, 120 h; procedure, shortened: as §2
[5] = as §1, with “Selectivity index, ratio of CC50 for cytotoxicity in mock-infected human MT4 cells assessed as reduction in cell viability incubated for 5 days by MTT to EC50 for inhibition” for “Inhibition”; format: toxicity, cell-based; conditions: time 5 day, read-out: Ratio CC50/EC50; procedure, shortened: as §2
[6] = Selectivity index, ratio of CC50 for cytotoxicity in mock-infected human MT4 cells assessed as reduction in cell viability incubated for 5 days by MTT to EC50 for inhibition of reverse transcriptase K103N/Y181C double mutant/nucleocapsid protein 7 in HIV1 RES056 infected in human MT4 cells assessed as protection against virus-induced cytopathic effect incubated for 5 days by MTT assay; format: toxicity, cell-based; conditions: time 5 day, read-out: Ratio CC50/EC50; procedure, shortened: as §2
[7] = test system: Human immunodeficiency virus 1; experiment: Fold resistance, ratio of EC50 for inhibition of reverse transcriptase K103N/Y181C double mutant/nucleocapsid protein 7 in HIV1 RES056 infected in human MT4 cells assessed as protection against virus-induced cytopathic effect incubated for 5 days by MTT assay to EC50 for reverse transcriptase/nucleocapsid protein 7 in wild type HIV1 3B infected in human MT4 cells assessed as protection against virus-induced cytopathic effect incubated for 5 days by MTT assay; format: cell-based; conditions: time 5.0 day; procedure, shortened: as §2
[8] = Inhibition of reverse transcriptase/nucleocapsid protein 7 in wild type HIV1 NL4-3 infected in human TZM-bl cells assessed as protection against virus-induced cytopathic effect incubated for 5 days by MTT assay; format: cell-based; conditions: Human immunodeficiency virus 1, NL4-3, TZM-bl, 120 h
[9] = Selectivity index, ratio of CC50 for cytotoxicity in human TZM-bl assessed as reduction in cell viability incubated for 5 days by MTT to EC50 for inhibition of reverse transcriptase/nucleocapsid protein 7 in wild type HIV1 NL4-3 infected in human TZM-bl cells assessed as protection against virus-induced cytopathic effect incubated for 5 days by MTT assay; format: toxicity, cell-based; conditions: time 5 day, read-out: Ratio CC50/EC50
[10] = Prodrug conversion in human plasma assessed as […] measured after 10 mins at 37 degree C by LC-MS/MS analysis; format: ADME, cell-free
Procedure, shortened: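 Prodrug incubated in human plasma (pH 7.4 ± 0.1) at 37 °C for 1 h. Remaining prodrug and formed MT and AZT measured by LC-MS/MS, in triplicate at each time point. Decrease in prodrug plotted against MT formed over the first 10 min with a linear fit.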

[11] = Prodrug conversion in human plasma assessed as enzyme-mediated drug hydrolysis measured after 10 mins at 37 degree C by LC-MS/MS analysis

Row | SMILES | CC50 at 120 h [1] | CC50 at 120 h [2] | EC50 [3] | EC50 [4] | selectivity ratio at 120 h [5] | selectivity ratio at 120 h [6] | Ratio EC50 [7] | EC50 [8] | selectivity ratio at 120 h [9] | Drug metabolism [10] | Drug metabolism [11]
1 | Cc1cn([C@H]2C[C@H](N=[N+]=[N-])[C@@H](COC(=O)CCCC(=O)OCSc3ccccc3C(=O)NCCC(N)=O)O2)c(=O)[nH]c1=O | > 202 µM | > 1620 nM |  |  |  |  |  |  |  |  | 
2 | NC(=O)CCNC(=O)c1ccccc1S | 332 µM | 82500 nM | 5260 nM | 7940 nM | 63 | 41.9 | 1.5 | 2360 nM | > 34.9 |  | 
3 | Cc1cn([C@H]2C[C@H](N=[N+]=[N-])[C@@H](CO)O2)c(=O)[nH]c1=O [ZIDOVUDINE] | > 7.48 µM | > 374 nM | 11 nM | 1200 nM | > 645 | > 6.25 |  | 16 nM | > 23.4 |  | 
4 | Cc1cn([C@H]2C[C@H](N=[N+]=[N-])[C@@H](COC(=O)CCC(=O)OCSc3ccccc3C(=O)NCCC(N)=O)O2)c(=O)[nH]c1=O | 124 µM | > 1660 nM |  |  |  |  |  |  |  |  | 
5 | Cc1cn([C@H]2C[C@H](N=[N+]=[N-])[C@@H](COC(=O)CCCCC(=O)OCSc3ccccc3CNCCC(N)=O)O2)c(=O)[nH]c1=O | > 198 µM | > 1580 nM | 42 nM | 1330 nM | > 4660 | > 149 | 31.6 | 308 nM | > 4.76 | Metabolite_Detected | 100%
6 | Cc1cn([C@H]2C[C@H](N=[N+]=[N-])[C@@H](COC(=O)CC(C)CC(=O)OCSc3ccccc3C(=O)NCCC(N)=O)O2)c(=O)[nH]c1=O (stereo partly specified) | > 198 µM | > 1580 nM |  |  |  |  |  |  |  |  | 
7 | Cc1cn([C@H]2C[C@H](N=[N+]=[N-])[C@@H](COC(=O)CC(C)(C)CC(=O)OCSc3ccccc3C(=O)NCCC(N)=O)O2)c(=O)[nH]c1=O | > 194 µM | > 1550 nM |  |  |  |  |  |  |  |  | 
